Compound activity as filed in PubChem.
Calb FLC = C. albicans growth inhibition with fluconazole, primary screen, CaCi-2 strain, Alamar Blue fluorescence; C. albicans CaCi-2 (fluconazole-resistant clinical isolate) + fluconazole, 48 h; growth inhibition, % (concentration not given with the values); 300,000 tested, 0.57% active; AID 1979, 2009;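 active = growth inhibition above about 58% in most replicates, limit read from the data, passing the limit was not always enough; inconclusive = exactly half the replicates above a set limit; inactive = most replicates below a set limit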;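 also: all wells also contain fluconazole at 8 µg/ml as a sub-toxic cotreatment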
NALP3 yeast inh = NALP3 inflammasome inhibitors in reconstituted yeast, primary screen, luminescence, uHTS; Yeast reconstituted NLRP3/ASC/caspase-1, beta-gal luminescence, 24 h; 330,000 tested, 0.39% active; inhibition, % at 10 µM;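 active = inhibition of 50% or more; inactive = inhibition below 50%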
ALR inh = inhibitors of human ALR sulfhydryl oxidase, primary screen, biochemical, H2O2 detection, HRP-luminol luminescence, single point. AID 485317, 2010. purified ALR, DTT oxidation. inhibition, % (no concentration beside the values). 290,000 tested, 3.8% active;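 active = mean replicate inhibition above about 79%, with every replicate also reaching it, limit read from the data; inconclusive = only one of the two criteria met; inactive = mean below limit and not every replicate reaching it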
NALP1 inh = NALP1 inflammasome inhibitors in reconstituted yeast, colorimetric, S. cerevisiae, triplicate retest; inhibition, % at 10 µM; 280,000 tested, 0.61% active; S. cerevisiae NALP1/ASC/caspase-1 growth, X-gal OD620, 72 h; AID 2071, 2009; in the data active = inhibition mostly above about 24%, no sharp cut-off; inactive = mostly below about 32%
ATG4B inh = ATG4B protease inhibitors, primary screen, biochemical, fluorescence, uHTS; inhibition, % at 8.33 µM; ATG4B cleavage of LC3-PLA2, NBD-HPC fluorescence, 1 h; 340,000 tested, 0.51% active; in the data active = inhibition above about 40%
Target sequence (Q9Y4P1 whole entry, looked up): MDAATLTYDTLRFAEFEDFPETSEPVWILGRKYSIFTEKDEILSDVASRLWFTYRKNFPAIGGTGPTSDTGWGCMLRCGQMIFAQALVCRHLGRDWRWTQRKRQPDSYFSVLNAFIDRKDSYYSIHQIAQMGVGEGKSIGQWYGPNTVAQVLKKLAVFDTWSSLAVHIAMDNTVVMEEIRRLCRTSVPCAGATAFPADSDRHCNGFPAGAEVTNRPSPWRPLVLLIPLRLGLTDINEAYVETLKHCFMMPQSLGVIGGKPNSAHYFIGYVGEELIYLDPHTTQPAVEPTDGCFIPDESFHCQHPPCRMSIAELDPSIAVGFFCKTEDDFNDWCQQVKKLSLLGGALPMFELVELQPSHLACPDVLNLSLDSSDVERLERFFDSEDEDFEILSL
UCH37 DUB inh = inhibitors of human UCH37 deubiquitinase, primary screen, biochemical, Ub-AMC cleavage, fluorescence; Ubiquitin carboxyl-terminal hydrolase isozyme L5 (Homo sapiens), Q9Y5K5; purified proteasome/UCH37; inhibition, % (no concentration beside the values); 330,000 tested, 0.33% active; AID 588478, 2011;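 active = mean inhibition over replicate wells above about 20%, limit read from the data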
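Signal – fluorescence, ex 355 nm, em 460 nm · System – Proteasome-bound UCH37 · Input – 0.15 nM proteasome as dispensed · Timing – 30 min preincubation with enzyme, 25 min cleavage at room temperature · Read-out basis – percent inhibition of cleavage signal versus uninhibited and no-proteasome wells · Medium – Tris-HCl pH 7.4 with ATP-MgCl2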
A number is an active result; – = inactive; ? = inconclusive; · = not tested or not shown. A selection: hits, their analogues and other compounds. The true share with any hit is near 4.8%.

SMILES | Calb FLC | NALP3 yeast inh | ALR inh | NALP1 inh | ATG4B inh | UCH37 DUB inh
CN(C)c1ccc(C=NNC(=O)C2COc3ccccc3O2)o1 (centres undefined) | · | · | · | · | · | –
O=C(CSc1ccc(C=NNC(=O)c2cccc(F)c2)o1)Nc1ccccc1 | · | · | · | · | · | –
CCc1nc2ccccc2[nH]c1=O | – | – | – | – | – | –
COc1ccc(-c2cnc(SCC(=O)Nc3ccc4c(c3)OCO4)n2Cc2ccco2)cc1 | – | – | · | – | – | –
COc1cc(SC#N)ccc1N=Cc1c(C)[nH]n(-c2cccc3ccccc23)c1=O | – | – | 98.8 | – | – | –
Cc1ccc(-n2c(-c3cccnc3)n[nH]c2=S)c(C)c1 | – | – | 84.4 | – | – | –
Cc1ccc(C(=O)Nc2ccc(C(=O)NN=Cc3c[nH]c4ccccc34)cc2)cc1 | · | · | · | · | · | –
CC(=O)N1CCC(Nc2ccc(C)cc2)CC1 | – | – | 98.4 | – | – | –
COc1cccc(NC(=S)NNC(=O)Cn2nc([N+](=O)[O-])cc2C)c1 | – | – | – | – | – | –
O=C(O)CCc1ccc(-c2cccs2)n1NC(=O)c1ccc(Cl)cc1 | – | – | 98.5 | – | – | –
COc1cc([N+](=O)[O-])ccc1NC(=S)NNC(=O)c1ccc2c(c1)OCO2 | – | – | 98 | – | – | –
CCN(CC)CCn1c2ccccc2c2n[nH]c(=S)nc21 | – | – | 94 | – | – | –
CCn1c(=O)n(CC)c2cc(N3CCCC3)c(NC(=O)c3cccc(OC)c3)cc21 | – | – | – | – | – | –
CCOc1ccc(NC(=O)CSc2nncc(=O)n2N)cc1 | – | – | 96 | – | – | –
Cc1cc(-c2nnc(SCC(=O)Nc3nccs3)o2)no1 | – | – | 88.5 | · | – | –
COc1cccc(CNC(=O)CSCC(=O)Nc2ccc(C)cc2)c1 | – | – | 99 | · | – | –
CS(=O)(=O)N(CC(=O)NN=Cc1cc2c(cc1Br)OCO2)c1ccccc1Br | · | · | · | · | · | –
CCN(CC)c1ccc(C=NN(c2ccccc2)c2ccccc2)c(O)c1 | · | · | · | · | · | –
Cc1ccc(-c2cc(=O)c3cc(F)ccc3[nH]2)cc1 | – | – | · | – | – | –
O=C(NCc1ccccn1)C(=NO)c1ccccc1 | · | · | · | · | · | –
COc1ccc(CSC2=NCCN2)cc1Cl | – | – | 100 | – | – | –
O=C(O)/C=C/C(=O)Nc1ccc(C(=O)c2ccccc2)cc1 | – | – | – | – | – | –
CC(=O)c1cccc(NC(=O)/C(=C\c2cccnc2)NC(=O)c2ccccc2)c1 | – | – | – | – | – | –
COc1ccc(C2c3[nH]c4ccccc4c3C[C@H]3C(=O)N(CCCO)CC(=O)N23)cc1OC (some centres undefined) | – | – | – | – | – | –
Cc1cc(C=NNC(=O)C(=O)NCc2ccccn2)c(C)n1-c1cccc(Br)c1 | · | · | · | · | · | –
SMILES | Calb FLC | NALP3 yeast inh | ALR inh | NALP1 inh | ATG4B inh | UCH37 DUB inh
NC(=O)C1CCN(C(=O)COc2ccc(Nc3ccccc3)cc2)CC1 | – | – | 99 | · | – | –
COc1ccc(Nc2c(-c3ccc(OC)cc3)nc3cnccn23)cc1 | – | – | 98 | – | – | –
COc1cc(Br)cc(C=NNC(=O)Cc2ccccc2)c1O | · | · | · | · | · | –
Cc1ccc(NC2c3ncccc3C(=O)N2Cc2ccc(F)cc2)cc1 (centres undefined) | – | – | 97.3 | – | – | –
Cc1onc(-c2ccccc2)c1C(=O)NC(=S)NNC(=O)c1cccnc1 | 100.4 | – | – | – | – | –
COc1ccccc1NS(=O)(=O)CC12CCC(CC1=O)C2(C)C (centres undefined) | – | – | – | 42 | – | –
O=C(Nc1ccc(Br)c(Cl)c1)C1CC1 | – | – | – | 45 | – | –
O=C(CSc1c2c(nc3ccc(Cl)cc13)CCCC2)NCCCN1CCOCC1 | – | – | 97.7 | – | – | –
CCON=C(C)c1c(O)c2ccccc2n(C)c1=O | · | · | · | · | · | –
CC(C)CC(C(O)=C(C#N)c1nc2ccccc2[nH]1)N1C(=O)c2ccccc2C1=O (centres undefined) | · | · | · | · | · | –
O=C(NN=Cc1ccco1)C1CC1(c1ccccc1)c1ccccc1 (centres undefined) | · | · | · | · | · | –
Cc1ccc(NCC(=O)NN=Cc2cccc(Oc3ccccc3)c2)cc1 | · | · | · | · | · | –
NC(N)=Nc1ccc(N=C(N)N)cc1 | – | · | – | 40 | – | ·
CC1(C)CC(=O)C2=C(C1)Nc1ccccc1NC2c1cccc(F)c1 (centres undefined) | – | – | 99.1 | – | – | –
CC(=O)Nc1ccc(C=NN2CCCCC2)cc1 | · | · | · | · | · | –
